Bioassay records (PubChem)
Sampled rows, rich in hits. Any-hit rate of the full collection: about 11%.
D1 allo mod: allosterically modulates the human D1 dopamine receptor. P21728. hit rate 5.9% among 58,000. HEK293 D1, CRE-luciferase, dopamine EC30 potentiation; actives deviate in either direction. B-score at 10 µM;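 active = luminescence count or its row- and column-corrected plate score outside the 99.7% band of the plate's sample wells, on either side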
SF1 activator: SF-1 (human) activation. CHO-K1 Gal4-SF-1 LBD luciferase reporter; % increase over DMSO SF-1-specific signal. activation, % at 10 µM. hit rate 1.9% among 65,000;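 active = activation above the mean activation of all tested compounds plus 3 SD, cut at about 50% in these data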
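material = CHO-K1 cells with Gal4–hSF-1 LBD chimera plus Gal4-driven luciferase | compound = 10 µM single point, 1% DMSO | incubation = 20 h compound exposure at 37 °C after 1 h cell settling | measured by = SteadyLite luciferase luminescence | evaluation = percent activation relative to DMSO median and mock-transfected background | control set = DMSO negative control and −SF1 background wells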
Htt clearance: compounds clearing mutant huntingtin protein | HeLa Exon1htt(103Q)mCFP, aggregate imaging; zero = plate's median compound well | inhibition, % at 1.5 µM | hit rate 0.42% among 47,000 | AID 853;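 active = inhibition of aggregate fluorescence above about 70%, also judged a hit by eye on the cell image, limit read from the data, passing the limit was not always enough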;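 also: cells exposed to compound for three days before fixation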
M1 antag: antagonists of rat M1 muscarinic receptor | P08482 | CHO-M1 cells, Fluo-4 calcium, ACh EC80 antagonist mode; hits give low values | B-score at 10 µM | hit rate 3.4% among 64,000 | AID 628;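 active = calcium fluorescence response, raw or row-and-column corrected B-score, differing from the plate sample mean either way at a set confidence level, mostly lower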
M1 ag: M1 muscarinic receptor agonism. CHO-M1 cells, Fluo-4 calcium fluorescence, agonist mode; hits give high values. B-score at 10 µM. hit rate 3% among 64,000. AID 626;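 active = fluorescence rise, raw or as B-score row- and column-corrected plate score, outside the 99.7% band of its plate's samples, either direction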
RORA act: activates the human nuclear receptor RORA. AID 560. hit rate 1.5% among 65,000. CHO-K1 Gal4-RORA LBD luciferase reporter, luminescence; percent increase over mock-subtracted basal signal. activation, % at 10 µM. P35398;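 active = activation above the mean of all tested compounds plus 3 SD, cut at about 49% in these data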;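 also: 0% = DMSO-treated RORA cells and 100% = added signal equal to DMSO minus mock-transfected cells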
Target sequence (P35398 whole entry, looked up, the tested form may be a part): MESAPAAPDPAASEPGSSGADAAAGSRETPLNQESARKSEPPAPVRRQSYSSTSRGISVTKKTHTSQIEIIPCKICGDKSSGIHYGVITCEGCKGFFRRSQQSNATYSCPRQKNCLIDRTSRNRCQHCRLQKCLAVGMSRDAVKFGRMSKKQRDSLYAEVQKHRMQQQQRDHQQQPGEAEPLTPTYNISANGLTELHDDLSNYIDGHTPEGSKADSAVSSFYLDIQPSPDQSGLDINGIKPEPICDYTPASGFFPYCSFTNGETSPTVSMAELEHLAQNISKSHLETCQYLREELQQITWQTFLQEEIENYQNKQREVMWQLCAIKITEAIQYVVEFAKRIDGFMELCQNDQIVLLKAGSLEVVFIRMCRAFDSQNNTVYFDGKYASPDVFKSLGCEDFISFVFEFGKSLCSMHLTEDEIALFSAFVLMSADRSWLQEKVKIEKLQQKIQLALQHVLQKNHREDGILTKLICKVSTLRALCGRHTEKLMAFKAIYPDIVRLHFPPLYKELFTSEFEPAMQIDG
An asterisk follows results filed as active; i = inactive; ? = inconclusive; / = not tested or not shown.

SMILES	D1 allo mod	SF1 activator	Htt clearance	M1 antag	M1 ag	RORA act
COc1ccc(-c2[nH]c(-c3ccccc3)nc2SCC(=O)NCc2ccco2)cc1OC	/	/	-94	/	/	/
CCOc1ccc(C(=O)Nc2c(C(N)=O)oc3ccccc23)cc1	-0.16	30	21	-0.52	1.2	11
CCn1cc2c(c1-c1cccc(C)c1)c(=O)n(C)c(=O)n2C	/	-8	/	-0.32	0.33	12
COc1ccc(CNc2nc3c(c(=O)n(Cc4ccc(F)cc4)c(=O)n3C)n2C)cc1	-1.2	-5	42	-0.15	0.26	6
CCOc1cc(C2C(C(=O)N3CCCCC3)=C(C)NC3=C2C(=O)CCC3)cc(Br)c1O (centres undefined)	0.99	10	-22	-0.032	0.23	0
O=C1COc2ccc(OCc3ccc(F)cc3)cc21	-2.1	8	15	-0.65	-0.073	78*
COc1ccc(OC)c(C(C)NC(=O)c2ccco2)c1 (centres undefined)	-0.24	14	-7	0.58	-0.55	11
Cc1nnc(SCCN2CCOCC2)n1C	/	13	/	0.69	-0.026	7
CCOc1ccc2nc(N3CCCCCC3)sc2c1	-0.79	58*	/	0.77	0.14	36
O=C(CN1CCN(C(=O)c2ccccc2F)CC1)Nc1ccc(Br)cc1	0.023	2	/	-0.3	-1.1	-19
N#CC(C(=O)OC1CCCCC1)c1nc2ccccc2nc1N1CCCCC1 (centres undefined)	0.45	3	21	-0.035	-0.56	-21
CCSC1=C(C#N)C(c2cccc(O)c2)CC(=O)N1 (centres undefined)	-0.0046	-17	/	0.28	0.39	-10
Cc1ccc(S(=O)(=O)Nc2ccc(Br)cc2/C=N/n2cnnc2)cc1	/	-9	/	-0.54	1.3	-16
O=C(NCCN1CCCCCC1)c1ccc(N2CCCC2=O)cc1	0.11	4	15	2.3*	-1.1	-15
CCOC(=O)c1cc(-c2nnc(-c3ccc(Oc4ccccc4)cc3)o2)c(C)nc1C	0.74	3	?	0.11	-0.93	0
COc1ccc2oc(C(=O)C3CC3)c(N)c2c1	1.4	74*	-14	-0.79	-0.086	68*
Cn1ncc2c(Nc3ccc(-c4ccccc4)cc3)ncnc21	1.9	60*	/	0.31	-0.34	43
CCCN1CCCc2cc(CN)ccc21	0.014	-5	/	-0.87	5.7*	-9
Cn1cc(-c2nc3ccccc3[nH]2)c2ccccc21	-4.1*	49	/	-0.053	-0.66	12
O=C(CSc1nnc2n(C3CCCC3)c(=O)c3ccccc3n12)N1CCCCCC1	0.83	12	-24	-0.5	1.4	10
CCOc1ccc(-c2nc(C#N)c(NCc3ccc4c(c3)OCO4)o2)cc1	1.5	10	-14	-0.22	0.15	3
Cn1c(=O)c2c(-c3ccccc3)n3c4ccccc4ncc3c2n(C)c1=O	2.5	4	/	1.3	2.7	15
Cc1nn2cc(-c3ccccc3)nc2s1	-3.9*	-7	/	1.2	1.4	10
O=c1[nH]cnc2cc(-c3ccccc3)sc12	/	56*	43	-0.48	2.2	18
c1ccc(COc2ccc(Nc3ncnc4nc[nH]c34)cc2)cc1	-1.6	37	26	-0.082	1.5	37
SMILES	D1 allo mod	SF1 activator	Htt clearance	M1 antag	M1 ag	RORA act
CCCCCCOC(=O)c1ccc(OC(=O)c2cccnc2)cc1	/	/	8	/	/	/
CS(=O)(=O)N(CCc1ccccc1)CC(=O)NCC1CCCO1 (centres undefined)	-0.063	-18	48	0.12	-0.14	-25
Cc1cccc(-n2ccnc2SCC(=O)Nc2nccs2)c1	1.2	60*	32	-0.016	-0.53	-13
Cn1c(=O)[nH]c(=O)c2c1nc(N1CCN(c3cccc(Cl)c3)CC1)n2CCCc1ccccc1	-0.91	-10	/	-0.0037	-0.15	-8
CN(C)CCn1c(C(=O)Nc2ccccc2)cc2ccccc21	-2.7*	-6	9	-0.73	0.3	-15
CC(=O)NCC1=C(NC(C)=O)C2CC1C(C)(C)C2C (centres undefined)	-0.0073	12	/	1.4	2.4	-7
Clc1cc(Cl)c2nc(N3CCCC3)sc2c1	-0.3	60*	/	-0.14	0.64	41
CCn1c(SCC(=O)c2cc(OC)ccc2OC)nc2c1c(=O)n(C)c(=O)n2C	4.9*	-16	/	0.63	0.51	-5
c1ccc(Nc2nc3ccccc3[nH]2)nc1	-0.54	55*	-20	0.26	0.044	79*
O=C(COc1ccc(F)cc1)NCC1CCCO1 (centres undefined)	-0.82	4	71*	0.26	-0.014	-11
O=C(Nc1ccc(Br)cn1)c1ccc2nccnc2c1	-0.87	69*	32	-0.21	0.33	44
Cc1ccc(Cc2nnc3n(-c4ccccc4)nc(C(=O)c4ccccc4)n3c2=O)cc1	/	/	2	/	/	/
COc1ccccc1C(=O)Nc1c(C)n(C)n(-c2ccccc2)c1=O	-1.1	-4	26	-0.033	0.29	8
CCOC(=O)C1CCCN(C(=O)c2cn(C)c3ccc(S(=O)(=O)N(C)C)cc3c2=O)C1 (centres undefined)	0.83	-8	?	0.97*	0.22	10
COc1ccc(OC)c(CCNC(=O)CS(=O)(=O)Cc2nc(-c3ccccc3C)oc2C)c1	1.3	-5	-10	-0.8	4.6	2
CCCCCCn1c(N2CCC(C)CC2)nc2c1c(=O)[nH]c(=O)n2C	18*	-10	7	-0.4	-1.4	0
CC(=O)N1CCc2cc(S(=O)(=O)CCC(=O)O)ccc21	/	3	7	-0.47	-0.061	-15
Cc1cccc(-n2ncc3c(N4CCC5(CC4)OCCO5)ncnc32)c1	-1.1	98*	/	-0.042	-0.76	49*
COC(=O)c1ccccc1NC(=O)c1cc(C2CC2)on1	0.99	13	/	-1.4	1.3	-8
COc1cccc2cc(NC(=O)C3CCCCC3)c(=O)oc12	/	66*	-40	/	/	56*
Fc1cccc2sc(Nc3nnc(-c4ccco4)o3)nc12	-2.7*	36	14	-0.48	0.29	17
COCCn1c(C)cc(C(=O)COC(=O)c2ccc3ncsc3c2)c1C	-0.91	52*	35	-0.093	-2.5	27
Cc1ccc(CSC2=NCCN2C(=O)C2CC2)cc1	-0.04	-11	/	0.21	1.3	22
O=C(c1cccs1)N1CCn2c1nc1ccccc12	-0.012	53*	/	0.19	-1.3	37
COc1ccc(C(=O)Nc2nnc(C(F)(F)F)s2)cc1	-1.2	57*	23	-0.025	-1.4	46
c1ccc2[nH]c(CSc3ncnc4c3oc3ccccc34)nc2c1	-0.16	22	75*	-0.74	2.1	30
O=C(CCN1CCN(c2ccc(Cl)cc2)CC1)Nc1ccccc1F	-0.3	14	20	2.1*	0.03	-16
N#Cc1nn(-c2ccccc2)nc1N1CCCCC1	-0.15	-8	/	-1.1	0.72	-6
CN1CCN(S(=O)(=O)c2ccc(-c3ccc(Cl)cc3)cc2)CC1	-4.9*	3	26	0.82	-0.051	22
